# Data reported in PMC4474499 (Science Advances, 2015).
# “Also recorded” adds a separate entry of the source. Non-standard residues stand in square brackets, D forms with d. No end group written: not given here. Pam3Cys = Cys carrying the Pam3 acyl chains of Pam3CSK4
# B1: human TLR1 protein, purified extracellular domain (receptor, UniProt Q15399 25-580, looked up)
# chain: SEFLVDRSKNGLIHVPKDLSQKTTILNISQNYISELWTSDILSLSKLRILIISHNRIQYLDISVFKFNQELEYLDLSHNKLVKISCHPTVNLKHLDLSFNAFDALPICKEFGNMSQLKFLGLSTTHLEKSSVLPIAHLNISKVLLVLGETYGEKEDPEGLQDFNTESLHIVFPTNKEFHFILDVSVKTVANLELSNIKCVLEDNKCSYFLSILAKLQTNPKLSNLTLNNIETTWNSFIRILQLVWHTTVWYFSISNVKLQGQLDFRDFDYSGTSLKALSIHQVVSDVFGFPQSYIYEIFSNMNIKNFTVSGTRMVHMLCPSKISPFLHLDFSNNLLTDTVFENCGHLTELETLILQMNQLKELSKIAEMTTQMKSLQQLDISQNSVSYDEKKGDCSWTKSLLSLNMSSNILTDTIFRCLPPRIKVLDLHSNKIKSIPKQVVKLEALQELNVAFNSLTDLPGCGSFSSLSVLIIDHNSVSHPSADFFQSCQKMRSIKAGDNPFQCTCELGEFVKNIDQVSSEVLEGWPDSYKCDYPESYRGTLLKDFHMSELSCNIT
# Tests used:
# [1] = molecular target: human TLR2 (Homo sapiens, UniProt O60603+Q15399); assay: SEAP reporter gene detection assay in HEK-Blue hTLR2 cells; type: cell-based
# human TLR2, sequence (O60603 21-784): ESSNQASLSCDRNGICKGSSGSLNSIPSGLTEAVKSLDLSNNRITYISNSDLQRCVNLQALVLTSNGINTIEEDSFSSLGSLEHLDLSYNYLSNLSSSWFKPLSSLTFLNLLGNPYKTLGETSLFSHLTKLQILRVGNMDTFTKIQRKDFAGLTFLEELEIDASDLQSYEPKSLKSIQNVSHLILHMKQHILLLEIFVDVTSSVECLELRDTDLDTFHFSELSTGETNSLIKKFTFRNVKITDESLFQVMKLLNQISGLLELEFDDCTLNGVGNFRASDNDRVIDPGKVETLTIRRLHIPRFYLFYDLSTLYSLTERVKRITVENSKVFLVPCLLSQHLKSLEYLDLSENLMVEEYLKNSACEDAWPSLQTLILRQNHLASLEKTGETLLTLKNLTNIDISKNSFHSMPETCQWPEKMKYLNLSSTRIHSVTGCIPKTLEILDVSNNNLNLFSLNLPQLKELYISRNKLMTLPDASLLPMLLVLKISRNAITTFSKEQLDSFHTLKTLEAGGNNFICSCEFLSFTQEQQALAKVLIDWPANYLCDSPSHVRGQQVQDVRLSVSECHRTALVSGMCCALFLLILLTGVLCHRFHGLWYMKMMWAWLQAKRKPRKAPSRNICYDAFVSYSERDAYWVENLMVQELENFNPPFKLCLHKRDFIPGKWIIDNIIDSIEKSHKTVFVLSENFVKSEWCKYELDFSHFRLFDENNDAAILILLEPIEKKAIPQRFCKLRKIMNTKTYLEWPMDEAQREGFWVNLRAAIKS
# human TLR2, sequence (Q15399 25-786): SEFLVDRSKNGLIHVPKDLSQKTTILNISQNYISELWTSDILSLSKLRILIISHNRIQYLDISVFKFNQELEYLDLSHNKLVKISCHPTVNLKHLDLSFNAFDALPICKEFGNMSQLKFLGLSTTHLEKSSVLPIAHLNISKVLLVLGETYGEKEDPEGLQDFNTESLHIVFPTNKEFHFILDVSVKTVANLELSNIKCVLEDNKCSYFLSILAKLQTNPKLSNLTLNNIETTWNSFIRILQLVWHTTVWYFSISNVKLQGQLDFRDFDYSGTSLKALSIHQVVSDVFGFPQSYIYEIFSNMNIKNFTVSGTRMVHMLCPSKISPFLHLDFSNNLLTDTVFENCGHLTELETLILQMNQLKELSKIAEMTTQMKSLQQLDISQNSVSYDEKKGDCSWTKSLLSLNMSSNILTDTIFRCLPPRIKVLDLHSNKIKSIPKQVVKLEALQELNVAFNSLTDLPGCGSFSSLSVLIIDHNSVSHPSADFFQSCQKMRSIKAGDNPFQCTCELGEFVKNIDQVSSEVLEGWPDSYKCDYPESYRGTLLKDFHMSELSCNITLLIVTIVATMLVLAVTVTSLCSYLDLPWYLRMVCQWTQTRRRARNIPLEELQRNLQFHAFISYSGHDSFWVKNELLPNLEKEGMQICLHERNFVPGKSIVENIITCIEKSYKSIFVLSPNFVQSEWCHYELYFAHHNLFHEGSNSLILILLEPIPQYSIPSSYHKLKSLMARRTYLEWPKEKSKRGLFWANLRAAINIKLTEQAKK
# How it was run: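 HEK-Blue hTLR2 cells (SEAP reporter), 4 × 10^4/well, grown 24 h. Then 24 h in Opti-MEM/0.5% FBS with compounds at 0–50 μM or 0–100 μM. Pam3CSK4 (0–66 nM) used as reference agonist. Supernatant heat-treated 30 min at 65°C, cooled, mixed with SEAP buffer and CSPD substrate; luminescence read after 20 min.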
# [2] = molecular target: TLR1/2 complex (Homo sapiens, UniProt O60603+Q15399); assay: Fluorescence anisotropy competition with Rho-Pam3; type: binding; conditions: up to 10 μM
# TLR1/2 complex, sequence (O60603 21-588 limits assumed, one chain of several): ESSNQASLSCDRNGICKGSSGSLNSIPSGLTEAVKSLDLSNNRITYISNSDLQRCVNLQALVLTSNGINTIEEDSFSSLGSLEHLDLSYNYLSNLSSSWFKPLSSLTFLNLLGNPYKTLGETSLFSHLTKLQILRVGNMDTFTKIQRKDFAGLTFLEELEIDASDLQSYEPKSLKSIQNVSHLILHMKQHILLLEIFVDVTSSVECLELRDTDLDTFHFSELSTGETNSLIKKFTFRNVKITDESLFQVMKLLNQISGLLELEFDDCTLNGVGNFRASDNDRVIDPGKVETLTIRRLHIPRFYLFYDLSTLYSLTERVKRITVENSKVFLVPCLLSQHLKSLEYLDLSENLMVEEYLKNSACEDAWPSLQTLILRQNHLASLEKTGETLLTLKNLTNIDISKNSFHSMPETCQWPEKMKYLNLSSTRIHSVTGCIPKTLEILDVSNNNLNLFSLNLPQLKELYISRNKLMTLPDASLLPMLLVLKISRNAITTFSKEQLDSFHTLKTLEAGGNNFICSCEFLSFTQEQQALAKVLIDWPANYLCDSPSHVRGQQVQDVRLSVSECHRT
# How it was run: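 Equal amounts of TLR1 and TLR2 (4 μl each of 10 μM stocks) added to Rho-Pam3CSK4 in PBS pH 7.4 and held 30 min. Serial test-compound concentrations then incubated with the complex 30 min at RT. Fluorescence anisotropy read at 25°C (ex 549/em 566 nm). An analog served as negative control; IC50 derived from the titration.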
# [3] = system: NF-κB; assay: U937 NF-κB–GFP reporter assay; type: cell-based, human; conditions: 20 μM (GA even up to 100 μM), U937 cells
# [4] = system: Raw 264.7 cells; assay: In vitro NO activation assay for Raw 264.7 cells; type: cell-based, mouse; conditions: Raw 264.7 macrophage cells, 1 µM CU-T12-9
# How it was run: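 RAW 264.7 cells, 80,000/well, grown 24 h. Non-adherent cells removed; medium changed to unsupplemented RPMI 1640. Treated 24 h with test compound, or 66 nM (100 ng/ml) Pam3CSK4 as control. Supernatant reacted 15 min in the dark with 2,3-diaminonaphthalene in HCl, quenched with NaOH. Fluorescence read at ex 365/em 450 nm; nitrite calculated from a standard curve.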
# [5] = system: NF-κB; assay: Triptolide inhibition of CU-T12-9–induced SEAP signaling in HEK-Blue hTLR2 cells; type: cell-based, human
# [6] = system: Raw 264.7 cells; assay: Quantitative RT-PCR of mRNA levels in Raw 264.7 macrophage cells; type: cell-based, mouse
# How it was run: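 RAW 264.7 cells, 1 × 10^6/well, grown 24 h, then given fresh RPMI 1640. Exposed to test compound, or 33 nM (50 ng/ml) Pam3CSK4, for 0, 2, 8 or 24 h. Cells washed in cold PBS and frozen. Total RNA extracted (RNeasy) for qRT-PCR. Fold change calculated by ΔΔCt versus DMSO-treated cells, means ± SD.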
# [7] = molecular target: hTLR1 and hTLR2 (Homo sapiens, UniProt O60603+Q15399); assay: SEC-LS assay of TLR1/2 heterodimer formation; type: biochemical; conditions: CU-T12-9 0 to 40 μM or Pam3CSK4 260 nM (400 ng/ml)
# hTLR1 and hTLR2, sequence (O60603 21-588 limits assumed, one chain of several): as above
# How it was run: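 Human TLR2 in PBS pH 7.4 preincubated 2 h at RT with test compound or Pam3CSK4. Equimolar hTLR1 then added (final about 10 μM each) for 2 h at 37°C. Both proteins were baculovirus/insect-cell products. Samples filtered (0.1 μm) and run on size-exclusion column in PBS at 1 ml/min. Detection by in-line multi-angle light scattering, refractive index and UV.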
# [8] = molecular target: the molecule itself; assay: SEC-MALS
# [9] = molecular target: B1; assay: fluorescence polarisation
# [10] = molecular target: human TLR2 protein, purified extracellular domain (human, UniProt O60603 21-588); assay: fluorescence polarisation
# human TLR2 protein, purified extracellular domain, sequence (O60603 21-588): as the sequence (O60603 21-588 limits assumed, one chain of several) above
# [11] = molecular target: TLR1/TLR2 complex (equimolar mixture of purified hTLR1 and hTLR2) (human, UniProt Q15399 25-580; O60603 21-588); assay: fluorescence polarisation
# TLR1/TLR2 complex (equimolar mixture of purified hTLR1 and hTLR2), sequence (O60603 21-588, chain 2 of 2, one chain of several): as the sequence (O60603 21-588 limits assumed, one chain of several) above
molecule,measurement,setting,value
CNc1ccc([N+](=O)[O-])cc1-n1cnc(-c2cccc([N+](=O)[O-])c2)c1 [Compound 10],SEAP agonist activity (in words),"[1]; HEK-Blue hTLR2 cells, nitro group switched from R3 to R4",completely abolished activity
CNc1ccc([N+](=O)[O-])cc1-n1cnc(-c2ccc(C#N)cc2)c1 [Compound 11],increase in potency relative to GA (factor),[1]; replacement of –NO2 at R3,10
CNc1ccc([N+](=O)[O-])cc1-n1cnc(-c2ccc(C(=O)O)cc2)c1 [Compound 19],SEAP activity at 100 μM,"[1]; 100 μM, HEK-Blue hTLR2 cells",inactive
CNc1ccc(C(F)(F)F)cc1-n1cnc(-c2ccc(C(F)(F)F)cc2)c1 [Compound 20],decrease in potency compared with CU-T12-9,[1]; –CF3 at R1,four times
CNc1ccc(C(=O)O)cc1-n1cnc(-c2ccc(C(F)(F)F)cc2)c1 [Compound T12-29],inhibition of Rho-Pam3 binding to TLR1/TLR2,[2],no competitive binding; also recorded: negligible inhibition
"CNc1ccc([N+](=O)[O-])cc1-n1cnc(-c2ccc([N+](=O)[O-])cc2)c1 [GA, N-methyl-4-nitro-2-(4-(4-nitrophenyl)-1H-imidazol-1-yl)aniline, reference compound]",NF-κB activation,[3],much lower NF-κB activation
"CCOC(=O)C1=CCCC[C@H]1S(=O)(=O)Nc1ccc(F)cc1Cl [TAK-242, reference compound]",inhibition of CU-T12-9 induced NO activation,[4],could not be influenced
CC(C)[C@]12O[C@H]1[C@@H]1O[C@]13[C@]1(O[C@H]1C[C@H]1C4=C(CC[C@@]13C)C(=O)OC4)[C@@H]2O [Triptolide],inhibition of CU-T12-9–induced SEAP signaling,[5],efficiently inhibit
Pam3CSK4 [reference compound],time of highest TLR2 mRNA expression,"[6]; 1 μM CU-T12-9 or 33 nM (50 ng/ml) Pam3CSK4, measured at 2, 8, 24 hours",2 h
same,TNF mRNA expression,"[6]; over time, maximal expression after 8 hours",increased
same,iNOS mRNA expression,"[6]; over time, peaked at 24 hours",increased
same,TLR1/2 heterodimer formation,[7],promoted TLR1/2 heterodimerization
B1,stoichiometry N,[8],2
"[Pam3Cys]SKKKK (also: rhodamine label, site not given here) [rhodamine-labeled Pam3CSK4]",Kd,[9],41.6 ± 2.36 nM
same,Kd,[10],125 ± 3.43 nM
same,Kd,[11],35 ± 1.98 nM
